Source: ChEMBL document CHEMBL4038305, “Benzoxaborole Antimalarial Agents. Part 5. Lead Optimization of Novel Amide Pyrazinyloxy Benzoxaboroles and Identification of a Preclinical Candidate” (J Med Chem, 2017)

Experiments:
Plasmodium berghei [1] = experiment: Antimalarial activity against Plasmodium berghei infected in Swiss Webster mouse assessed as mouse survival rate at 33 mg/kg administered once daily via oral gavage for 4 consecutive days beginning 1 hr after infection measured on day 5 post infection relative to control; assay type: functional
In short: (§1)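 P. berghei-infected erythrocytes taken from a previously infected mouse were injected intraperitoneally. Oral dosing, once daily for 4 consecutive days, began 1 h after infection, in polyethylene glycol 300/propylene glycol/water (55/25/20 by weight). Chloroquine at 30 mg/kg was the positive control, with a vehicle-only group. Percent survival was recorded daily from day 4 to day 20.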

Plasmodium berghei [2] = experiment: Antimalarial activity against Plasmodium berghei infected in Swiss Webster mouse assessed as mouse survival rate at 100 mg/kg administered once daily via oral gavage for 4 consecutive days beginning 1 hr after infection measured on day 6 post infection relative to control; assay type: functional
In short: (§2)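 Mice given an intraperitoneal injection of P. berghei-infected erythrocytes taken from a previously infected animal. Oral dosing once daily for 4 consecutive days, starting 1 h after infection. Vehicle: polyethylene glycol 300/propylene glycol/water (weight ratio 55/25/20). Percent survival recorded daily from day 4 to day 20. Chloroquine 30 mg/kg and vehicle-only groups served as controls.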

Plasmodium berghei [3] = experiment: Antimalarial activity against Plasmodium berghei infected in Swiss Webster mouse assessed as mouse survival rate at 100 mg/kg administered once daily via oral gavage for 4 consecutive days beginning 1 hr after infection measured on day 9 post infection relative to control; assay type: functional; in short: as §2
Plasmodium falciparum [4] = experiment: Antimalarial activity against chloroquine-resistant Plasmodium falciparum W2 infected in human erythrocytes after 48 hrs by YOYO-1 dye based flow cytometric analysis; assay type: functional, cell-based; details: W2, 48 h
In short: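 P. falciparum W2 cultures were exposed to the compound for 48 h, with artemisinin and chloroquine as reference controls. IC50 was taken from two independent replicates.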

Plasmodium berghei [5] = experiment: Antimalarial activity against Plasmodium berghei infected in Swiss Webster mouse assessed as mouse survival rate administered once daily via oral gavage for 4 consecutive days beginning 1 hr after infection measured on day 4 post infection; assay type: functional; in short: as §2
Plasmodium berghei [6] = experiment: Antimalarial activity against Plasmodium berghei infected in Swiss Webster mouse assessed as mouse survival rate at 100 mg/kg administered once daily via oral gavage for 4 consecutive days beginning 1 hr after infection measured on day 11 post infection relative to control; assay type: functional; in short: as §2
Plasmodium berghei [7] = experiment: Antimalarial activity against Plasmodium berghei infected in Swiss Webster mouse assessed as mouse survival rate at 11 mg/kg administered once daily via oral gavage for 4 consecutive days beginning 1 hr after infection measured on day 6 post infection relative to control; assay type: functional; in short: as §1
Plasmodium berghei [8] = experiment: Antimalarial activity against Plasmodium berghei infected in Swiss Webster mouse assessed as mouse survival rate at 33 mg/kg administered once daily via oral gavage for 4 consecutive days beginning 1 hr after infection measured on day 4 post infection relative to control; assay type: functional; in short: as §1
Plasmodium berghei [9] = experiment: Antimalarial activity against Plasmodium berghei infected in Swiss Webster mouse assessed as mouse survival rate at 33 mg/kg administered once daily via oral gavage for 4 consecutive days beginning 1 hr after infection measured on day 7 post infection relative to control; assay type: functional; in short: as §1
Plasmodium berghei [10] = experiment: Antimalarial activity against Plasmodium berghei infected in Swiss Webster mouse assessed as mouse survival rate at 100 mg/kg administered once daily via oral gavage for 4 consecutive days beginning 1 hr after infection measured on day 8 post infection relative to control; assay type: functional; in short: as §2
Plasmodium berghei [11] = experiment: Antimalarial activity against Plasmodium berghei infected in Swiss Webster mouse assessed as mouse survival rate at 11 mg/kg administered once daily via oral gavage for 4 consecutive days beginning 1 hr after infection measured on day 5 post infection relative to control; assay type: functional; in short: as §1
Plasmodium berghei [12] = experiment: Antimalarial activity against Plasmodium berghei infected in Swiss Webster mouse assessed as mouse survival rate at 0.4 mg/kg administered once daily via oral gavage for 4 consecutive days beginning 1 hr after infection measured on day 6 post infection relative to control; assay type: functional; in short: as §2
Plasmodium berghei [13] = experiment: Antimalarial activity against Plasmodium berghei infected in Swiss Webster mouse assessed as mouse survival rate at 1.2 mg/kg administered once daily via oral gavage for 4 consecutive days beginning 1 hr after infection measured on day 4 post infection relative to control; assay type: functional; in short: as §2
Plasmodium berghei [14] = experiment: Antimalarial activity against Plasmodium berghei infected in Swiss Webster mouse assessed as mouse survival rate at 11 mg/kg administered once daily via oral gavage for 4 consecutive days beginning 1 hr after infection measured on day 4 post infection relative to control; assay type: functional; in short: as §1
Plasmodium berghei [15] = experiment: Antimalarial activity against Plasmodium berghei infected in Swiss Webster mouse assessed as mouse survival rate at 1.2 mg/kg administered once daily via oral gavage for 4 consecutive days beginning 1 hr after infection measured on day 5 post infection relative to control; assay type: functional; in short: as §2
Plasmodium berghei [16] = experiment: Antimalarial activity against Plasmodium berghei infected in Swiss Webster mouse assessed as mouse survival rate at 33 mg/kg administered once daily via oral gavage for 4 consecutive days beginning 1 hr after infection measured on day 10 post infection relative to control; assay type: functional; in short: as §1
Plasmodium berghei [17] = experiment: Antimalarial activity against Plasmodium berghei infected in Swiss Webster mouse assessed as mouse survival rate at 3.7 mg/kg administered once daily via oral gavage for 4 consecutive days beginning 1 hr after infection measured on day 5 post infection relative to control; assay type: functional; in short: as §1
Plasmodium berghei [18] = experiment: Antimalarial activity against Plasmodium berghei infected in Swiss Webster mouse assessed as mouse survival rate at 33 mg/kg administered once daily via oral gavage for 4 consecutive days beginning 1 hr after infection measured on day 6 post infection relative to control; assay type: functional; in short: as §1
Plasmodium berghei [19] = experiment: Antimalarial activity against Plasmodium berghei infected in Swiss Webster mouse assessed as mouse survival rate at 100 mg/kg administered once daily via oral gavage for 4 consecutive days beginning 1 hr after infection measured on day 7 post infection relative to control; assay type: functional; in short: as §2
Plasmodium falciparum [20] = experiment: Antimalarial activity against Plasmodium falciparum 3D7 0087/N9 infected in NOD/SCID IL2R gamma null mouse assessed as reduction in parasitemia administered once daily via oral gavage for 4 consecutive days measured on day 4 post infection; assay type: functional; details: 3D7 0087/N9, po, 96 h
In short: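 Human-erythrocyte-engrafted NODscidIL2Rγnull mice carrying P. falciparum Pf3D70087/N9 in peripheral blood; compound given orally once daily for four consecutive days.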

Plasmodium berghei [21] = experiment: Antimalarial activity against Plasmodium berghei infected in Swiss Webster mouse assessed as mouse survival rate at 0.1 mg/kg administered once daily via oral gavage for 4 consecutive days beginning 1 hr after infection measured on day 6 post infection relative to control; assay type: functional; in short: as §2
[22] = Metabolic stability in rat hepatocytes at 22 uM after 44 hrs; assay type: ADME, cell-based, Hepatocyte
Plasmodium berghei [23] = experiment: Antimalarial activity against Plasmodium berghei infected in Swiss Webster mouse assessed as mouse survival rate at 100 mg/kg administered once daily via oral gavage for 4 consecutive days beginning 1 hr after infection measured on day 13 post infection relative to control; assay type: functional; in short: as §2
Plasmodium berghei [24] = experiment: Antimalarial activity against Plasmodium berghei infected in Swiss Webster mouse assessed as mouse survival rate at 100 mg/kg administered once daily via oral gavage for 4 consecutive days beginning 1 hr after infection measured on day 12 post infection relative to control; assay type: functional; in short: as §2
Plasmodium berghei [25] = experiment: Antimalarial activity against Plasmodium berghei infected in Swiss Webster mouse assessed as mouse survival rate at 0.1 mg/kg administered once daily via oral gavage for 4 consecutive days beginning 1 hr after infection measured on day 7 post infection relative to control; assay type: functional; in short: as §2
Plasmodium berghei [26] = experiment: Antimalarial activity against Plasmodium berghei infected in Swiss Webster mouse assessed as mouse survival rate at 0.1 mg/kg administered once daily via oral gavage for 4 consecutive days beginning 1 hr after infection measured on day 4 post infection relative to control; assay type: functional; in short: as §2
Plasmodium berghei [27] = experiment: Antimalarial activity against Plasmodium berghei infected in Swiss Webster mouse assessed as mouse survival rate at 11 mg/kg administered once daily via oral gavage for 4 consecutive days beginning 1 hr after infection measured on day 8 post infection relative to control; assay type: functional; in short: as §1

Row | SMILES | survival at 33 mg/kg (Plasmodium berghei [1]) [%] | survival at 100 mg/kg (Plasmodium berghei [2]) [%] | survival at 100 mg/kg (Plasmodium berghei [3]) [%] | IC50 (Plasmodium falciparum [4]) [nM] | ED90 (Plasmodium berghei [5]) [mg/kg] | survival at 100 mg/kg (Plasmodium berghei [6]) [%] | survival at 11 mg/kg (Plasmodium berghei [7]) [%] | survival at 33 mg/kg (Plasmodium berghei [8]) [%] | survival at 33 mg/kg (Plasmodium berghei [9]) [%] | survival at 100 mg/kg (Plasmodium berghei [10]) [%] | survival at 11 mg/kg (Plasmodium berghei [11]) [%] | survival at 0.4 mg/kg (Plasmodium berghei [12]) [%] | survival at 1.2 mg/kg (Plasmodium berghei [13]) [%] | survival at 11 mg/kg (Plasmodium berghei [14]) [%] | survival at 1.2 mg/kg (Plasmodium berghei [15]) [%] | survival at 33 mg/kg (Plasmodium berghei [16]) [%] | survival at 3.7 mg/kg (Plasmodium berghei [17]) [%] | survival at 33 mg/kg (Plasmodium berghei [18]) [%] | survival at 100 mg/kg (Plasmodium berghei [19]) [%] | survival at 100 mg/kg (Plasmodium berghei [24]) [%] | further results
1 | Cc1c(Oc2cnc(C(=O)N[C@@H](CO)CC(F)(F)F)cn2)ccc2c1B(O)OC2 | 100 | 100 | 100 | 82.2 | 7.3 | 0 | 100 | 100 | 100 | 100 | 100 | 100 | 100 | 100 | 100 | 60 | 100 | 100 | 100 | – | –
2 | Cc1c(Oc2cnc(C(=O)N3CC(O)(C4CC4)C3)cn2)ccc2c1B(O)OC2 | 100 | 100 | 100 | 51.7 | 10.3 | 100 | 100 | 100 | 100 | 100 | 100 | 100 | 100 | 100 | 100 | 40 | 100 | 100 | 100 | 100 | ED90 (Plasmodium falciparum [20]): < 5 mg/kg; survival at 0.1 mg/kg (Plasmodium berghei [21]): 100%; Stability [22]: Stable; survival at 100 mg/kg (Plasmodium berghei [23]): 100%; survival at 0.1 mg/kg (Plasmodium berghei [25]): 0%; survival at 0.1 mg/kg (Plasmodium berghei [26]): 100%
3 | CCCC1(O)CN(C(=O)c2cnc(Oc3ccc4c(c3C)B(O)OC4)cn2)C1 | 100 | 100 | 100 | 15.9 | 3.3 | 100 | 100 | 100 | 100 | 100 | 100 | 100 | 100 | 100 | 100 | 100 | 100 | 100 | 100 | 100 | survival at 0.1 mg/kg (Plasmodium berghei [21]): 100%; Stability [22]: Stable; survival at 100 mg/kg (Plasmodium berghei [23]): 100%; survival at 11 mg/kg (Plasmodium berghei [27]): 80%; survival at 0.1 mg/kg (Plasmodium berghei [25]): 0%; survival at 0.1 mg/kg (Plasmodium berghei [26]): 100%
4 | CCC[C@H](CO)NC(=O)c1cnc(Oc2ccc3c(c2C)B(O)OC3)cn1 | 100 | 100 | 100 | 161 | 11.7 | 20 | 100 | 100 | 100 | 100 | 100 | – | 100 | 100 | 100 | – | 100 | 100 | 100 | 20 | ED90 (Plasmodium falciparum [20]): 2.5 mg/kg; survival at 100 mg/kg (Plasmodium berghei [23]): 20%
5 | Cc1c(Oc2cnc(C(=O)NCCO)cn2)ccc2c1B(O)OC2 | 100 | 100 | 40 | 372 | 56.1 | – | 100 | 100 | 0 | 40 | 100 | – | 100 | 100 | 100 | – | 100 | 100 | 80 | – | –
6 | Cc1c(Oc2cnc(C(=O)N3CC(O)(C(F)(F)F)C3)cn2)ccc2c1B(O)OC2 | 100 | 100 | 100 | 6.6 | 5.7 | 100 | 100 | 100 | 100 | 100 | 100 | 100 | – | 100 | – | 50 | 100 | 100 | 100 | 100 | ED90 (Plasmodium falciparum [20]): < 5 mg/kg; survival at 0.1 mg/kg (Plasmodium berghei [21]): 100%; Stability [22]: Stable; survival at 100 mg/kg (Plasmodium berghei [23]): 100%; survival at 11 mg/kg (Plasmodium berghei [27]): 0%; survival at 0.1 mg/kg (Plasmodium berghei [25]): 0%; survival at 0.1 mg/kg (Plasmodium berghei [26]): 100%
7 | Cc1c(Oc2cnc(C(=O)N3CC(O)(C(C)C)C3)cn2)ccc2c1B(O)OC2 | 100 | 100 | 100 | 40.7 | 4.5 | 100 | 100 | 100 | 100 | 100 | 100 | 100 | – | 100 | – | 100 | 100 | 100 | 100 | 100 | ED90 (Plasmodium falciparum [20]): < 5 mg/kg; survival at 0.1 mg/kg (Plasmodium berghei [21]): 100%; Stability [22]: Stable; survival at 100 mg/kg (Plasmodium berghei [23]): 100%; survival at 11 mg/kg (Plasmodium berghei [27]): 60%; survival at 0.1 mg/kg (Plasmodium berghei [25]): 0%; survival at 0.1 mg/kg (Plasmodium berghei [26]): 100%
8 | Cc1c(Oc2cnc(C(=O)NC(C)CO)cn2)ccc2c1B(O)OC2 (stereo not drawn) | 100 | 100 | 80 | 342 | 44.3 | 40 | 40 | 100 | 100 | 100 | 40 | – | – | 100 | – | – | – | 100 | 100 | 0 | survival at 11 mg/kg (Plasmodium berghei [27]): 0%
